Measurements from PMC2795045 (Chemico-biological interactions, 2010).
Like-named read-outs stand apart in the source and are kept apart here.

How the values were obtained:
CYP1A [1] = test: CYP1A activity; assay type: cell-based, Xenopus laevis; conditions: Xenopus laevis
XLK-WG cells [2] = test: CYP1A activity; assay type: cell-based, Xenopus laevis; conditions: XLK-WG cells, at the concentration of maximum response
CYP1A1 = CYP1A1 mRNA induction in Hepa1c1c7 cells by quantitative RT-PCR; assay type: cell-based, mouse; conditions: mouse, EC50 for CYP1A1 mRNA induction, 3 hours exposure, qRT-PCR, ± SE
Hepa1c1c7 cells [3] = test: as above; assay type: cell-based, mouse; conditions: read-out: EC50 for CYP1A1 mRNA induction, 3 hours exposure, qRT-PCR, ± SE
XLK-WG cells [4] = test: Affymetrix expression microarray of XLK-WG cells; assay type: cell-based, Xenopus laevis; conditions: for Genes altered ≥ 2-fold: Induced / Genes altered ≥ 2-fold: Repressed / Genes altered (p ≤ 0.01): Induced / Genes altered (p ≤ 0.01): Repressed: 3 hours, number of genes; for Genes altered (p ≤ 0.01): Induced / Genes altered (p ≤ 0.01): Repressed: no two-fold cutoff; for fold induction at 0.1 µM: Xenopus laevis, 3 h
CYP1A7 (Xl.1220) mRNA [5] = test: Affymetrix expression microarray of XLK-WG cells; assay type: cell-based, Xenopus laevis; conditions: Xenopus laevis
CYP1A6 (Xl.1692) mRNA [6] = test: Affymetrix expression microarray of XLK-WG cells; assay type: cell-based, Xenopus laevis; conditions: Xenopus laevis
Hepa1c1c7 cells [7] = test: CYP1A activity; assay type: cell-based, mouse; conditions: for maximum EROD activity in Hepa1c1c7 cells relative to XLK-WG cells / maximum EROD activity induced: 3 hour treatment; for maximum EROD activity induced: ± SE
XLK-WG cells [8] = test: qRT-PCR of selected altered transcripts in XLK-WG cells; assay type: cell-based, Xenopus laevis; conditions: XLK-WG cells, relative to vehicle-treated control; for Xl.14954 (similar to voltage-gated potassium channel subunit MiRP4.1) fold induction, qRT-PCR: table row r10; for Xl.14954 fold induction, qRT-PCR: table row r16
CYP1A7 (Xl.1220) mRNA [9] = test: as above; assay type: cell-based, Xenopus laevis; conditions: Xenopus laevis
CYP1A6 (Xl.1692) mRNA [10] = test: as above; assay type: cell-based, Xenopus laevis; conditions: Xenopus laevis
XLK-WG cells [11] = test: CYP1A6/CYP1A7 mRNA induction in XLK-WG cells by quantitative RT-PCR; assay type: cell-based, Xenopus laevis
CYP1A [12] = test: CYP1A activity; assay type: cell-based, mouse; conditions: mouse
XLK-WG cells [13] = test: Semi-quantitative RT-PCR of AHR pathway transcripts in XLK-WG cells; assay type: cell-based, Xenopus laevis; conditions: 100 nM TCDD, 24 hours
Summary of the method: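 XLK-WG cells were kept in the dark at 29 °C and 5% CO2 in RPMI-1640 with 20% FBS, then grown to near confluence. They were exposed for 24 h to 100 nM TCDD or DMSO vehicle (0.25% final). Total RNA was column-extracted, and RT-PCR covered CYP1A6, CYP1A7, AHR1α, AHR1β, ARNT1 and ARNT2. Cycling was 95 °C/1 min; 43 cycles of […], 50 °C/30 sec, 72 °C/60 sec; then 72 °C/7 min. A no-RT control was included.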

[14] = read-out: Hypothetical protein MCG81225 (similar to Zn-finger protein 410; Xl.16594) fold induction, Microarray

Compound: O=Cc1c2[nH]c3ccccc3c2cc2[nH]c3ccccc3c12 [FICZ, 6-formylindolo[3,2-b]carbazole]
- EC50 (CYP1A [1]; EC50 of induced CYP1A activity (EROD), XLK-WG cells, 3 hour exposure, ± SE): 0.56 ± 0.15 nM
- rise of induced CYP1A activity with 24 hours versus 3 hour exposure (XLK-WG cells [2]): more than 20 fold
- EC50 (CYP1A1): ~0.06 nM
- EC50 (Hepa1c1c7 cells [3]): 0.07 ± 0.02 nM
- number of transcripts with altered expression in excess of TCDD (XLK-WG cells [4]; XLK-WG cells, 100 nM): 105
- Genes altered ≥ 2-fold: Induced (XLK-WG cells [4]; XLK-WG cells, 100 nM): 24
- Genes altered ≥ 2-fold: Repressed (XLK-WG cells [4]; XLK-WG cells, 100 nM): 2
- Genes altered (p ≤ 0.01): Induced (XLK-WG cells [4]; XLK-WG cells, 100 nM): 113
- Genes altered (p ≤ 0.01): Repressed (XLK-WG cells [4]; XLK-WG cells, 100 nM): 35
- fold induction at 0.1 µM (XLK-WG cells [4]; [14]): 1.3
- fold induction at 0.1 µM (XLK-WG cells [4]; read-out: KCNE5.1: voltage-gated potassium channel subunit MiRP4.1 (Xl.16370) fold induction, Microarray): 2
- fold induction at 0.1 µM (XLK-WG cells [4]; read-out: MGC52735:similar to gap-jct protein alpha-7 (Xl.3337) fold induction, Microarray): 5.2
- fold induction at 0.1 µM (XLK-WG cells [4]; read-out: MGC85390 (Xl.23887; similar to RAB 40B, RAS oncogene family) fold induction, Microarray): 2.1
- fold induction at 0.1 µM (XLK-WG cells [4]; read-out: Peripheral Myelin protein 22 (Xl.11939/Xl.14729) fold induction, Microarray): 2.2
- fold induction at 0.1 µM (XLK-WG cells [4]; read-out: SYNE 1 (Xl. 14119) fold induction, Microarray): 6.7
- fold induction at 0.1 µM (XLK-WG cells [4]; read-out: Xl.13754 (similar to C219-reactive peptide) fold induction, Microarray): 3.1
- fold induction at 0.1 µM (XLK-WG cells [4]; read-out: Xl.14584 (similar to gastrula-specific protein kinase) fold induction, Microarray): 2.9
- fold induction at 0.1 µM (XLK-WG cells [4]; read-out: Xl.14954 (similar to voltage-gated potassium channel subunit MiRP4.1) fold induction, Microarray): 3.1
- fold induction at 0.1 µM (XLK-WG cells [4]; read-out: Xl.14954 fold induction, Microarray): 2.1
- fold induction at 0.1 µM (XLK-WG cells [4]; read-out: Xl.25142 fold induction, Microarray): 2.1
- fold induction at 0.1 µM (XLK-WG cells [4]; read-out: Xl.7783 fold induction, Microarray): 5.9
- fold induction at 0.1 µM (CYP1A7 (Xl.1220) mRNA [5]): 16.1
- fold induction at 0.1 µM (CYP1A6 (Xl.1692) mRNA [6]): 2.1
- maximum EROD activity in Hepa1c1c7 cells relative to XLK-WG cells (Hepa1c1c7 cells [7]): ~ 20 fold
- EROD EC50 after 24 hours relative to EC50 after 3 hours (Hepa1c1c7 cells [7]; Hepa1c1c7 cells): ~ 50 fold
- maximum EROD activity induced (Hepa1c1c7 cells [7]; Hepa1c1c7 cells): 8.83 ± 2.72 pmol • mg protein^−1 • min^−1
- Hyaluronidase 2 (Xl.6247/Xl.16152) fold induction, qRT-PCR (XLK-WG cells [8]): 2.7 fold
- Hypothetical protein MCG81225 (similar to Zn-finger protein 410; Xl.16594) fold induction, qRT-PCR (XLK-WG cells [8]): 3.5 fold
- KCNE5.1: voltage-gated potassium channel subunit MiRP4.1 (Xl.16370) fold induction, qRT-PCR (XLK-WG cells [8]): 1.6 fold
- MGC52735:similar to gap-jct protein alpha-7 (Xl.3337) fold induction, qRT-PCR (XLK-WG cells [8]): 304 fold
- Peripheral Myelin protein 22 (Xl.11939/Xl.14729) fold induction, qRT-PCR (XLK-WG cells [8]): 1.0 fold
- SYNE 1 (Xl. 14119) fold induction, qRT-PCR (XLK-WG cells [8]): 106 fold
- Xl.13754 (similar to C219-reactive peptide) fold induction, qRT-PCR (XLK-WG cells [8]): 4.6 fold
- Xl.14584 (similar to gastrula-specific protein kinase) fold induction, qRT-PCR (XLK-WG cells [8]): 10.6 fold
- Xl.25142 fold induction, qRT-PCR (XLK-WG cells [8]): 1.8 fold
- Xl.7783 fold induction, qRT-PCR (XLK-WG cells [8]): 4.3 fold
- Xl.14954 (similar to voltage-gated potassium channel subunit MiRP4.1) fold induction, qRT-PCR (XLK-WG cells [8]): 9.5 fold
- Xl.14954 fold induction, qRT-PCR (XLK-WG cells [8]): 1.9 fold
- fold induction (CYP1A7 (Xl.1220) mRNA [9]): 412
- fold induction (CYP1A6 (Xl.1692) mRNA [10]): 455
- CYP1A6/7 mRNA quantities after 3 hours exposure relative to 24 hours exposure (XLK-WG cells [11]): up to 5 fold
- CYP1A7 mRNA induction after 3 hours relative to after 24 hours (XLK-WG cells [11]; highest dosage of FICZ): 5 fold

Compound: Clc1cc2c(cc1Cl)Oc1cc(Cl)c(Cl)cc1O2 [TCDD, 2,3,7,8-tetrachlorodibenzo-p-dioxin]
- EC50 at 3 h (CYP1A [1]): 10.5 ± 3.17 nM
- EC50 at 24 h (CYP1A [1]): ≥ 95 nM
- rise of induced CYP1A activity with 24 hours versus 3 hour exposure (XLK-WG cells [2]): more than 20 fold
- EC50 at 3 h (CYP1A1): ~0.06 nM
- EC50 (Hepa1c1c7 cells [3]): 0.05 ± 0.02 nM
- Genes altered ≥ 2-fold: Induced (XLK-WG cells [4]; XLK-WG cells, 100 nM): 3
- Genes altered ≥ 2-fold: Repressed (XLK-WG cells [4]; XLK-WG cells, 100 nM): 1
- Genes altered (p ≤ 0.01): Induced (XLK-WG cells [4]; XLK-WG cells, 100 nM): 31
- Genes altered (p ≤ 0.01): Repressed (XLK-WG cells [4]; XLK-WG cells, 100 nM): 12
- fold induction at 0.1 µM (XLK-WG cells [4]; [14]): 1.3
- fold induction at 3 h, 0.1 µM (CYP1A7 (Xl.1220) mRNA [5]): 6.7
- fold induction at 3 h, 0.1 µM (CYP1A6 (Xl.1692) mRNA [6]): 1.7
- EC50 at 3 h (CYP1A [12]): 0.03 ± 0.01 nM
- EC50 at 24 h (CYP1A [12]): 0.01 ± 0.002 nM
- maximum EROD activity in Hepa1c1c7 cells relative to XLK-WG cells (Hepa1c1c7 cells [7]): ~ 40 fold
- maximum EROD activity induced (Hepa1c1c7 cells [7]; Hepa1c1c7 cells): 13.41 ± 4.61 pmol • mg protein^−1 • min^−1
- Hyaluronidase 2 (Xl.6247/Xl.16152) fold induction, qRT-PCR (XLK-WG cells [8]): 1.6 fold
- Hypothetical protein MCG81225 (similar to Zn-finger protein 410; Xl.16594) fold induction, qRT-PCR (XLK-WG cells [8]): 3.2 fold
- KCNE5.1: voltage-gated potassium channel subunit MiRP4.1 (Xl.16370) fold induction, qRT-PCR (XLK-WG cells [8]): 2.0 fold
- MGC52735:similar to gap-jct protein alpha-7 (Xl.3337) fold induction, qRT-PCR (XLK-WG cells [8]): 69.1 fold
- MGC85390 (Xl.23887; similar to RAB 40B, RAS oncogene family) fold induction, qRT-PCR (XLK-WG cells [8]): 2.0 fold
- Peripheral Myelin protein 22 (Xl.11939/Xl.14729) fold induction, qRT-PCR (XLK-WG cells [8]): 1.1 fold
- SYNE 1 (Xl. 14119) fold induction, qRT-PCR (XLK-WG cells [8]): 8.4 fold
- Xl.13754 (similar to C219-reactive peptide) fold induction, qRT-PCR (XLK-WG cells [8]): 2.2 fold
- Xl.14584 (similar to gastrula-specific protein kinase) fold induction, qRT-PCR (XLK-WG cells [8]): 10.1 fold
- Xl.25142 fold induction, qRT-PCR (XLK-WG cells [8]): 0.9 fold
- Xl.7783 fold induction, qRT-PCR (XLK-WG cells [8]): 2.0 fold
- Xl.14954 (similar to voltage-gated potassium channel subunit MiRP4.1) fold induction, qRT-PCR (XLK-WG cells [8]): 6.6 fold
- Xl.14954 fold induction, qRT-PCR (XLK-WG cells [8]): 3.0 fold
- fold induction at 3 h, 100 nM (CYP1A7 (Xl.1220) mRNA [9]): 320
- fold induction at 3 h, 100 nM (CYP1A6 (Xl.1692) mRNA [10]): 427
- CYP1A6 and CYP1A7 mRNA expression, semi-quantitative RT-PCR (XLK-WG cells [13]): up regulation of CYP1A6 and CYP1A7 mRNAs
